The target of test [1] is T1, S-methylmethionine--homocysteine S-methyltransferase BHMT2 (Homo sapiens) (UniProt Q9H2M3).
T1 sequence (whole entry): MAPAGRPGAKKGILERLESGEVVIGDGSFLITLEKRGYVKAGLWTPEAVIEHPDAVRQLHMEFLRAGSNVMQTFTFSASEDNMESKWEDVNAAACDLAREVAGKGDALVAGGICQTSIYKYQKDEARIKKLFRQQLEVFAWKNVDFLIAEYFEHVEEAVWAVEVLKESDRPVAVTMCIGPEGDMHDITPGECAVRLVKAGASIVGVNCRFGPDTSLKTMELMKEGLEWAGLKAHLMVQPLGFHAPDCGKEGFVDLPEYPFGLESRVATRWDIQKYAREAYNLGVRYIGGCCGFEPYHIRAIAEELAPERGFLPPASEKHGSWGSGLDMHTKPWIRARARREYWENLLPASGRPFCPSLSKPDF
Nature of the test: Inhibition of recombinant human BHMT2 expressed in Escherichia coli […] at 20 uM. The procedure, abridged:
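BHMT-2 copurified with BHMT, 0.2–1 μM total protein. Reaction: 0.25 mM SMM (0.3 μCi), 2.5 mM D,L-Hcy, 0.2 mM ZnCl2, 0.1% β-mercaptoethanol, 50 mM Tris/HCl pH 7.5, 60 min at 37 °C. Methanol stop, product isolated on Dowex 1×4. Percent inhibition at 20 μM, tetraplicates, means ± SEM.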

Test [2] deals with T2, Betaine--homocysteine S-methyltransferase 1 (Homo sapiens) (UniProt Q93088).
T2 sequence (whole entry): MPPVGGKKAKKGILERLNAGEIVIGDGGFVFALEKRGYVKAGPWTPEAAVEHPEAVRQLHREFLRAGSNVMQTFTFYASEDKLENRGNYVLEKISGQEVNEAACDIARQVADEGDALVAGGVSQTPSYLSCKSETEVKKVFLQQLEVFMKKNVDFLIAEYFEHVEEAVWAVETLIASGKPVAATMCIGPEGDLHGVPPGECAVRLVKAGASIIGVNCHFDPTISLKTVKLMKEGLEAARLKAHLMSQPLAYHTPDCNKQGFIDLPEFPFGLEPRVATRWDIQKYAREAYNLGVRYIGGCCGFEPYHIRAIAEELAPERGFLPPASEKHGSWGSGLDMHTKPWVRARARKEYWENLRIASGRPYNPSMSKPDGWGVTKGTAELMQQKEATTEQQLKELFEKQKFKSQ
Nature of the test: Inhibition of recombinant human BHMT expressed in Escherichia coli […] at 20 uM. In outline: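 Human BHMT at 0.2 or 0.4 μM in 0.5 mL. 30 min at 37 °C, blanks without enzyme subtracted. Percent inhibition at 20 μM inhibitor in tetraplicates, means ± SEM.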

In test [3] the target is T3, S-methylmethionine--homocysteine S-methyltransferase BHMT2 (Homo sapiens, UniProt Q9H2M3).
T3 sequence (Q9H2M3 whole entry): T1 sequence (whole entry)
The test can be described thus: Competitive inhibition of recombinant human BHMT2 expressed in Escherichia coli […] by Dixon plot method in presence of D,L-homocysteine. Particulars: read-out: Ki(app). The procedure, abridged:
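BHMT-2 copurified with BHMT on chitin affinity. 0.2 mL reaction: 0.25 mM SMM (0.3 μCi), 0.2 mM ZnCl2, 0.1% β-mercaptoethanol, 50 mM Tris/HCl pH 7.5. D,L-Hcy varied 75–250 μM, inhibitor 0–300 nM. 60 min at 37 °C, methanol stop, Dowex 1×4 column. Triplicates, four separate measurements. Kiapp read from line intersection.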

For test [4], the target named is T4, Betaine--homocysteine S-methyltransferase 1 (Homo sapiens, UniProt Q93088).
T4 sequence (Q93088 whole entry): T2 sequence (whole entry)
Nature of the test: Inhibition of recombinant human BHMT expressed in Escherichia coli […]. The procedure, abridged: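 Human BHMT at 0.2 or 0.4 μM in 0.5 mL. Mix: 2 mM 14C-betaine (0.15 μCi), 1 mM fresh D,L-Hcy, 50 mM Tris/HCl pH 7.5, 0.07% β-mercaptoethanol. 30 min at 37 °C, ice-water stop, no-enzyme blank subtracted. At least nine inhibitor concentrations, duplicates. IC50 by nonlinear regression, ±SEM from three independent runs.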

In test [5] the target is T3, S-methylmethionine--homocysteine S-methyltransferase BHMT2. The test can be described thus: Inhibition of recombinant human BHMT2 expressed in Escherichia coli […]. In outline: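 BHMT-2 stabilized by copurification with BHMT, 0.2–1 μM total protein. 0.2 mL: 0.25 mM radiolabeled SMM (0.3 μCi), 2.5 mM D,L-Hcy, 0.2 mM ZnCl2, 0.1% β-mercaptoethanol, 50 mM Tris/HCl pH 7.5. 60 min at 37 °C, Dowex separation. At least nine inhibitor concentrations in duplicate. IC50 by nonlinear regression, ±SEM of three independent runs.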

Active and inactive are the calls of the source. The calls are words filed in the database; no cut-off is given here.

Turning to `NC(CCSCCCCC(=O)O)C(=O)O` (stereo not given), the inhibition entry in test [1] is “inactive”. Also, the inhibition result in test [2] was “Active”.
For `N[C@@H](CCSCCSCC[C@H](N)C(=O)O)C(=O)O`, the inhibition in test [1] came to 60%.
For `N[C@@H](CCSCSCC[C@H](N)C(=O)O)C(=O)O`, the inhibition result in test [1] is “inactive”.
Regarding `CC(CCSCC[C@H](N)C(=O)O)CCC(N)C(=O)O` (mixture of isomers), the inhibition in test [1] was above 90%; in test [2], 28%. For the same molecule, the Ki in test [3] amounted to 0.077 µM. Also, the IC50 in test [4] was determined as 76.6 µM; in test [5], 3.6 µM.
Turning to `CC(C)(CCSCC[C@H](N)C(=O)O)CCC(N)C(=O)O` (mixture of isomers), the inhibition result in test [2] was “Active”.

The term inhibition denotes the drop in the measured response relative to a control, in per cent. The term IC50 denotes the concentration that inhibits the measured activity by half.

The values are drawn from ChEMBL document CHEMBL2163269, “Double-headed sulfur-linked amino acids as first inhibitors for betaine-homocysteine S-methyltransferase 2” (J Med Chem, 2012).
